Assay outcomes (PubChem BioAssay)
TRPC6 inh: inhibitors of mouse TRPC6 channel; B-score at 10 µM; Q61143; hit rate 1.1% among 310,000; HEK293-TRPC6, membrane potential dye, ACh-evoked depolarization; hits give low values;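 active means B-score under library mean minus 3 SD, initial fluorescence not abnormally high, positive integrated signal ratio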;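 further: B-score derived from integrated fluorescence ratio over the kinetic read; more negative B-score means stronger inhibition of depolarization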
Target sequence (Q61143 whole entry, looked up): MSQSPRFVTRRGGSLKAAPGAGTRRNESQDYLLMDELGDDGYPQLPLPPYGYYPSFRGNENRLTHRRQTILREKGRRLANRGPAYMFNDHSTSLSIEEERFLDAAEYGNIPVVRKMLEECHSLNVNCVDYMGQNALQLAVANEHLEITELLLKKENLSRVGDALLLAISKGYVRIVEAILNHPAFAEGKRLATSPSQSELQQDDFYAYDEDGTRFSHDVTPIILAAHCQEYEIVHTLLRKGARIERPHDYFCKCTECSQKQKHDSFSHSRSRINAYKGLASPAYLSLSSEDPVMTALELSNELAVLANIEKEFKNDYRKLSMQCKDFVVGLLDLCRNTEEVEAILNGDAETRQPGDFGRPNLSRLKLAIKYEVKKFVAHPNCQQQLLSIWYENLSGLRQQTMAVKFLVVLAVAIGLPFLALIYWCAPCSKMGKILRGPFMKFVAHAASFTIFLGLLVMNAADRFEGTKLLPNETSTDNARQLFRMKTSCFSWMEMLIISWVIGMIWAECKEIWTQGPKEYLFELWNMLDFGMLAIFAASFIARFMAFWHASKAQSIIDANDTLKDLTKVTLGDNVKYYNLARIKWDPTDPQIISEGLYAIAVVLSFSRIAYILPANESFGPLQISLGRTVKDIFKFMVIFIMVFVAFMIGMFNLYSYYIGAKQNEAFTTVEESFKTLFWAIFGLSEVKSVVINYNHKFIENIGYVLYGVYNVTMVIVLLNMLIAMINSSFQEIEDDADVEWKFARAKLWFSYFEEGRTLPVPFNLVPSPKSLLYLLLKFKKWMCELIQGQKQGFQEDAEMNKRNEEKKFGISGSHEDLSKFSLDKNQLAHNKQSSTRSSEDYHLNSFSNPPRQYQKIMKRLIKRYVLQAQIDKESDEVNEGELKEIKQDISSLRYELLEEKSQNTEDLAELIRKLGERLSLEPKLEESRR
TRPC6 activator: activates the mouse TRPC6 cation channel | hit rate 0.13% among 310,000 | HEK293-TRPC6 membrane potential dye fluorescence; hits give high values | B-score at 10 µM | Q61143;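 active means B-score of the integrated fluorescence ratio above library mean plus 3 SD, and starting fluorescence ratio within library mean plus 5 SD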;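 further: higher score means more depolarization so channel activation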
TRPC4 agonist: TRPC4 (mouse) channel activation; HEK293 TRPC4beta/mu-opioid, Fluo4 calcium fluorescence; hits give high values; B-score at 10 µM; Q9QUQ5; hit rate 0.49% among 310,000;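 active means B-score above 5 SD of library B-scores, and initial fluorescence ratio not above library mean plus 5 SD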;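 further: positive B-score marks a calcium rise read as TRPC4 activation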
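System: HEK293 cells stably co-expressing mouse TRPC4beta and mu-opioid receptor; Schedule: Fluo4 dye loading 45 min at room temperature, 110 s recording; Detection: Fluo4 fluorescence, kinetic; Evaluation: B-scored integrated calcium fluorescence ratio; Controls: buffer (low) and maximal DAMGO (high).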
TRPC4 block: blocks the mouse TRPC4 cation channel. Q9QUQ5. HEK293 TRPC4beta/mu-opioid, DAMGO-evoked Fluo4 calcium flux; hits give low values. B-score at 10 µM. hit rate 0.39% among 300,000;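 active means B-score over 3 SD under the library average, no early fluorescence shift, positive overall ratio signal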
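Test system – stable TRPC4beta/mu-opioid receptor HEK293 cells · Probe or stimulus – DAMGO, a submaximal dose followed by a maximal one · Dosing – one concentration per compound · Signal – Fluo4 calcium fluorescence by kinetic imaging, 5 s 1 Hz baseline · Evaluation – per-well B score of integrated baseline-normalized Fluo4 ratio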
TRPC4 PAM: TRPC4 (mouse) allosteric potentiation. HEK293 TRPC4beta/mu-opioid, DAMGO EC20, Fluo-4 Ca2+ flux; hits give high values. hit rate 0.42% among 310,000. AID 2227. Q9QUQ5. B-score at 10 µM;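 active means B-score of calcium response area above 5 SD of library B-scores, with initial fluorescence ratio within 5 SD of library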;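 further: B-score of integrated fluorescence ratio over time as area under calcium response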
Active calls of the source: *; i = inactive; . = no result shown. Compounds with a hit are over-represented: about 2.3% of the library has one in this group of screens.

SMILES	TRPC6 inh	TRPC6 activator	TRPC4 agonist	TRPC4 block	TRPC4 PAM
O=C(NCC(=O)N(c1cccc(F)c1)C(C(=O)NC1CCCC1)c1ccco1)c1ccco1 (stereo not given)	i	i	i	i	i
COc1ccc(-c2cc(C(F)(F)F)nc(N3CCN(C)CC3)n2)cc1	i	i	i	i	15*
COc1ccc(/C=C2\SC(=S)N(CCC(=O)NC3CCCC3)C2=O)cc1OC	i	i	i	i	i
C=CCNC(=O)C(=O)NCC1CCCN1S(=O)(=O)c1cccs1 (stereo not given)	i	i	i	i	86*
CCOC(=O)c1nn(-c2ccc(F)cc2)c(=O)cc1OCC(=O)Nc1ccc(OCC)cc1	i	i	i	i	i
CCOC(=O)c1cnc2c(C)cccc2c1NCc1ccco1	i	i	i	i	i
CCOc1ccc(OCC(O)CNC2CCN(Cc3ccccc3)CC2)cc1 (stereo not given)	i	i	108*	-6*	i
CCc1c(C(=O)N2CCCN(C)CC2)csc1C	i	i	i	-6*	i
Cc1ccc(Cn2c(=N)c(C(=O)NC3CCCCC3)cc3c(=O)n4ccccc4nc32)cc1	i	i	i	i	20*
Cc1cccc(Cl)c1OCCCCn1ccnc1	i	i	77*	.	i
Cc1cc(C)cc(N(CCC#N)C(=O)CSc2n[nH]c(N)n2)c1	i	i	i	i	i
Cc1ccccc1Nc1cc(C)c2c(O)cccc2n1	i	i	72*	i	i
CCCCN(CC)CCNC(=O)CCC(=O)Nc1ccc2nc(N3CCN(C)CC3)cc(C)c2c1	i	i	118*	i	i
Cc1ccc(COn2c(-c3ccc(Cl)cc3Cl)nc3ncccc32)cc1	i	i	59*	-8*	i
O=C(NCc1cccnc1)Nc1cccc(Cl)c1	i	i	i	i	i
COC(=O)CN(c1nc(C)c(Br)c(OC)n1)S(=O)(=O)c1ccccc1	i	i	i	i	i
Cc1ccc(S(=O)(=O)Nc2ccc(C(=O)N3CCCC3)cc2)cc1	i	i	i	i	i
CCOC(=O)/C(=N\Nc1ccccc1)P(=O)(c1ccccc1)c1ccccc1	i	i	i	i	i
O=C(CCl)NC(=O)NC12CC3CC(CC(C3)C1)C2	i	i	i	-6*	i
C=CCc1cc(Cl)ccc1OCCCNCCO	i	i	i	i	14*
COc1ccc(-c2cc(C(F)F)n3ncc(C(=O)Nc4cccc(S(=O)(=O)N5CCOCC5)c4)c3n2)cc1	i	i	i	i	i
OCCCC1CCCN(Cc2cn[nH]c2-c2ccc(F)cc2F)C1 (stereo not given)	i	i	i	i	i
CCCCC(C(=O)NC(=O)NCc1ccccc1)N1C(=O)c2ccccc2C1=O (stereo not given)	i	i	i	-6*	i
CCCN(CCC)CCCNC(=O)c1cn(CC)c2ccc(S(=O)(=O)N3CCOCC3)cc2c1=O	i	i	45*	i	i
COC(=O)CCC(=O)OC1(C)C(=O)C=C2C=C(C3CC3)N(CCc3ccccn3)C=C2C1=O (stereo not given)	i	i	i	i	i
SMILES	TRPC6 inh	TRPC6 activator	TRPC4 agonist	TRPC4 block	TRPC4 PAM
Cc1c(N2CCCC2)cc2c(c1NC(=O)c1ccccc1Cl)C(C)(C)CC2(C)C	i	i	i	i	i
COCCn1c(SCc2ccccc2F)nc2ccccc2c1=O	i	i	i	-6*	i
Clc1cccc(C[n+]2cc(-c3ccccc3)n3c2CCC3)c1	i	i	i	-6*	i
CN1CCC(=O)N([C@H](CSc2ccc(Br)cc2)Cc2ccccc2)CC1	i	i	79*	i	i
Cc1cc(OCC(=O)Nc2ccc(S(=O)(=O)N3CCN(C)CC3)cc2)ccc1Cl	i	i	i	i	i
CO/N=C/c1ccc(N2CCN(C(=O)c3ccc(Cl)cc3Cl)CC2)c([N+](=O)[O-])c1	i	i	i	i	12*
Cc1cccnc1NC(=O)c1cccc(S(=O)(=O)NCc2ccccc2)c1	i	i	i	i	i
CCOc1cc(/C=N/NC(=O)CCn2nc(C)cc2C)ccc1O	i	i	i	i	i
O=C(OCCN1CCCCC1)c1cccc(Cl)c1	i	i	i	i	i
COC(=O)CSc1nnc(CNS(=O)(=O)c2ccc(Br)cc2)n1C	i	i	i	-6*	i
COc1cc(-c2n[nH]c(=S)n2/N=C/c2cccn2C)cc(OC)c1OC	i	i	52*	i	i
CC1=NN(c2ccccc2)C(=O)/C1=C/c1ccc(Cl)cc1	i	i	i	i	10*
Cc1ccccc1C(=O)Nc1ccc(C(=O)N/N=C/c2ccncc2)cc1	i	i	i	-6*	i
Cc1cc(Br)ccc1OCCN1CCCC1	i	i	i	i	15*
Cc1cc(C)c(C)c(S(=O)(=O)NCc2ccco2)c1C	i	i	i	i	26*
O=C(NCC(c1ccco1)N1CCCC1)c1ccccc1F (stereo not given)	i	i	i	i	i
COC(=O)c1ccc(C(=O)N2CCCC(CNC(=O)c3ccccc3Cl)C2)cc1 (stereo not given)	i	i	i	i	i
CC(=O)Nc1ccc(NC2CCCCC2NS(=O)(=O)c2ccc(Cl)cc2)cc1 (stereo not given)	i	i	i	i	i
CN(C)CCCOC(=O)c1ccc(Cl)cc1Cl	i	i	i	i	27*
CCn1ncc(C2=NOC(C(=O)Nc3cccc(C(C)=O)c3)C2)c1C (stereo not given)	i	i	i	i	i
Cc1cc2cc(C#N)c(N3CCN(S(C)(=O)=O)CC3)nc2cc1C	i	i	i	i	i
Cc1csc(=O)n1CC(=O)OC(C)C(=O)Nc1cccc(Cl)c1 (stereo not given)	i	i	i	i	i
CCOC(=O)c1c(C)n(C)c2ccc(O)c(CN3CCN(C)CC3)c12	i	i	i	i	i
Cc1nn(-c2ccccc2)c(Cl)c1CN(C(=O)CCl)c1cccc2ccccc12	i	i	i	-7*	i
CCOC(=O)C1=C(COc2ccccc2)NC(=O)NC1c1ccc(Cl)cc1 (stereo not given)	i	i	i	i	i
